This is an account of results in ChEMBL document CHEMBL1772998, “Cytotoxic clerodane diterpenes from Casearia rupestris” (J Nat Prod, 2011).

Common to all, as to type: functional, cell-based
One test relates to HL-60. Nature of the test: Cytotoxicity against human HL60 cells after 72 hrs by MTT assay. The settings on record: HL-60, 72 h. A digest of the protocol:
(§1)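 Cells grown in RPMI 1640 with 10% FBS, 2 mM glutamine, streptomycin and penicillin at 37 C, 5% CO2. Seeded at 10^5 cells/well (adherent) or 0.3 × 10^6 cells/well (suspension). After 24 h, compounds in DMSO (0.39-25 μg/mL) added; doxorubicin (0.01-0.58 μg/mL) as positive control. After 69 h, MTT 0.5 mg/mL for 3 h. Formazan dissolved in DMSO, A595 read, IC50 by nonlinear regression.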
(Formazan colour is commonly taken as a measure of viable cells.)

For another test, the system named is SF-295. The test can be described thus: Cytotoxicity against human SF295 cells after 72 hrs by MTT assay. The conditions noted are these: SF-295, 72 h. A digest of the protocol: as §1
The subject of the next test is MDA-MB-435. Nature of the test: Cytotoxicity against human MDA-MB-435 cells after 72 hrs by MTT assay. The settings on record: MDA-MB-435, 72 h. The procedure, abridged: as §1
The test system of a further test is HCT-8. Nature of the test: Cytotoxicity against human HCT8 cells after 72 hrs by MTT assay. The conditions noted are these: HCT-8, 72 h. A digest of the protocol: as §1

Bounds are passed on as bounds.

As usually defined, the IC50 is the concentration at which inhibition is half-maximal. On to `C=CC(=C)CC[C@]1(C)[C@H](C)[C@@H](OC(C)=O)[C@H](OC(=O)/C=C\C=C\CCCCC)[C@@]23C(=C[C@H](OC(C)=O)C[C@@H]12)[C@@H](OC(C)=O)O[C@@H]3OC(C)=O`, for which the IC50 in the test on HL-60 was 4300 nM; in the test on SF-295, > 5000 nM; in the test on MDA-MB-435, > 5000 nM; in the test with HCT-8, > 5000 nM.
As for `C=CC(=C)CC[C@]1(C)[C@H](C)[C@@H](OC(=O)/C=C\C=C\CCCCC)[C@H](OC(C)=O)[C@@]23C(=C[C@H](OC(C)=O)C[C@@H]12)[C@@H](OC(C)=O)O[C@@H]3OC(C)=O`, the IC50 with HL-60, in the test with SF-295, in the test on MDA-MB-435 and with HCT-8 was > 5000 nM each time.
With `C=CC(=C)CC[C@]1(C)[C@H](C)[C@@H](O)[C@H](OC(=O)/C=C\C=C\CCCCC)[C@@]23C(=C[C@H](O)C[C@@H]12)[C@@H](OC(C)=O)O[C@@H]3OC(C)=O` (relative stereo) [CASEARUPESTRIN A], the IC50 in the test with HL-60 was found to be 100 nM; in the test on SF-295, 360 nM; with MDA-MB-435 it was 360 nM; in the test with HCT-8, 130 nM.
As for `C=CC(=C)CC[C@]1(C)[C@H](C)[C@@H](OC(=O)/C=C\C=C\CCCCC)[C@H](O)[C@@]23C(=C[C@H](O)C[C@@H]12)[C@@H](OC(C)=O)O[C@@H]3OC(C)=O` (relative stereo) [CASEARUPESTRIN B], the IC50 is 850 nM in the test with HL-60, 800 nM in the test with SF-295, 1300 nM in the test on MDA-MB-435 and 280 nM in the test on HCT-8.
Regarding `C=CC(=C)CC[C@]1(C)[C@H](C)[C@@H](OC(=O)/C=C\C=C\CCCCC)[C@H](O)[C@@]23C(=C[C@H](O)C[C@@H]12)[C@@H](OC)O[C@@H]3OC(C)=O` (relative stereo) [CASEARUPESTRIN C], the IC50 in the test on HL-60, in the test on SF-295, in the test on MDA-MB-435 and with HCT-8 was > 5000 nM throughout.
As to `C=CC(=C)CC[C@]1(C)[C@H](C)[C@@H](OC(=O)/C=C\C=C\CCCCC)[C@H](OC(C)=O)[C@@]23C(=C[C@H](O)C[C@@H]12)[C@@H](OC(C)=O)O[C@@H]3OC(C)=O` (relative stereo) [CASEARUPESTRIN D], the half-inhibitory concentration (IC50) in the test with HL-60 is 250 nM; in the test with SF-295, 430 nM; in the test with MDA-MB-435, 930 nM; with HCT-8, 250 nM.
With `COc1cccc2c1C(=O)c1c(O)c3c(c(O)c1C2=O)C[C@@](O)(C(=O)CO)C[C@@H]3O[C@H]1C[C@H](N)[C@H](O)[C@H](C)O1` [DOXORUBICIN], the IC50 in the test on HL-60 was 40 nM; in the test with SF-295, 400 nM.
